# Measurements of several laboratories.
# Target: Serine/threonine-protein kinase LATS1 (LATS1, Homo sapiens, UniProt O95835)
# Sequence (O95835 1-1130, as in one of the studies): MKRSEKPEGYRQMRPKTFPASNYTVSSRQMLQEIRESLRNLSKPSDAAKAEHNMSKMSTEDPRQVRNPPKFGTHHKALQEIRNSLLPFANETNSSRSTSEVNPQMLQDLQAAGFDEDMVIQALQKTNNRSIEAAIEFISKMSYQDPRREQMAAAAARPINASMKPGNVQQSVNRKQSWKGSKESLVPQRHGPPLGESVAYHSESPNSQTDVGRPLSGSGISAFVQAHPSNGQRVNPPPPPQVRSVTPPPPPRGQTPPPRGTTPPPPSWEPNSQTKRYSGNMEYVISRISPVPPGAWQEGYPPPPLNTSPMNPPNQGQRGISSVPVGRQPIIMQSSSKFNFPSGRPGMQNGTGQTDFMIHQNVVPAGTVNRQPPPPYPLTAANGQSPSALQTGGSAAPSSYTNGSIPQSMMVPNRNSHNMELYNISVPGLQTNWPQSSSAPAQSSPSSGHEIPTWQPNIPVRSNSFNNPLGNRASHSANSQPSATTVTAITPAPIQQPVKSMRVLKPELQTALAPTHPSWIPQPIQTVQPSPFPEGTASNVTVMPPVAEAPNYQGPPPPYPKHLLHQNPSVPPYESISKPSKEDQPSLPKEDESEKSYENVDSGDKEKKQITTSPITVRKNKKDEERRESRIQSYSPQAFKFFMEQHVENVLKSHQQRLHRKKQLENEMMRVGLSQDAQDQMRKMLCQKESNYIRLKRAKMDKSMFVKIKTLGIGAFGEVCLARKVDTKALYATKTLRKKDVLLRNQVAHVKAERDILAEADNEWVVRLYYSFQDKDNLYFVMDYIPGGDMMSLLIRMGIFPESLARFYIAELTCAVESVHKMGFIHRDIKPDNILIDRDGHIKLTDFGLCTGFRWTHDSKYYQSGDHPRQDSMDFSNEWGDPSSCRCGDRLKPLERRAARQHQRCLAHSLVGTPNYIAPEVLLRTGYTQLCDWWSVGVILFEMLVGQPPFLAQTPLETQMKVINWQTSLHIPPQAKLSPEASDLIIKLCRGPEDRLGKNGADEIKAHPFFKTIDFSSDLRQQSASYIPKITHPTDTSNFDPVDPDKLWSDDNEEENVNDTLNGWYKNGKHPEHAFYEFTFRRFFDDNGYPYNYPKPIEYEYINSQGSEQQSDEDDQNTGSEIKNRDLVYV
Structure (SMILES),test,setting,remaining binding
C=CC(=O)N1CCC(C(=O)NCC(=O)N2CCN(c3nc(-c4cnc(N)nc4C(F)F)nc(N4CCOCC4)n3)CC2)CC1,"binding, competition with immobilised ligand",1 µM,100%
O=C(O)[C@@H]1[C@@H](Cn2nnc3ccccc3c2=O)CC[C@H]1C(=O)c1ccc(OCCC2CCOCC2)cc1,"cell-free assay, competition with immobilised ligand",1 µM,90%
O=C(NCCCN1CCOCC1)c1ccc(Nc2nccc(-c3cc4ccccc4s3)n2)cc1,"binding, competition with immobilised ligand",1 µM,100%
c1cncc(-c2cccc(Nc3nccc(NC4CCCCC4)n3)c2)c1,"binding, competition with immobilised ligand",10 µM,19%
O=C(Nc1c[nH]nc1C(=O)NC1CCNCC1)c1cc(F)cc(F)c1,"binding, competition with immobilised ligand",1 µM,100%
O=C(NCCCC1CCCCC1)c1ccc(CNC(=O)c2cnn(-c3ccccc3)c2C(F)(F)F)cc1,"cell-free assay, competition with immobilised ligand",0.1 µM,100%
CN(C)c1ncc(F)c(-c2cnn3ncccc23)n1,binding,1 µM,100%
COc1ncc2cc3ccccc3nc2c1C#N,"cell-free assay, competition with immobilised ligand",5 µM,93%
c1cnn2ncc(-c3ccnc(N4CCC45COC5)n3)c2c1,binding,1 µM,88%
O=C(Nc1ccc(Oc2ccc(F)cc2)cc1)N1CCc2ncccc2[C@H]1c1ccc(F)cc1,"cell-free assay, competition with immobilised ligand",1 µM,86%
CCN1CCN(Cc2ccc(C(=O)Nc3ccc(C)c(Oc4ccc5c(c4)CC(=O)N5)c3)cc2C(F)(F)F)CC1,"binding, competition with immobilised ligand",1 µM,94%
O=C(c1ccc(Nc2ncc(Cl)c(-c3cc4ccccc4s3)n2)cc1)N1CCC(N2CCCC2)CC1,"binding, competition with immobilised ligand",1 µM,60%
COc1cc(-c2cn(C3CCc4c(F)cccc4N(CC(F)(F)F)C3=O)nn2)ccc1-n1cnc(C)c1 (stereo not drawn),"cell-free assay, competition with immobilised ligand",1 µM,93%
COc1ccnn2ncc(-c3ccnc(N(C)C)n3)c12,binding,1 µM,100%
Cc1cc(NC(=O)c2cccc(S(F)(F)(F)(F)F)c2)cc(-n2ccn3nc(-c4cccnc4)cc23)c1,"cell-free assay, competition with immobilised ligand",1 µM,100%
N[C@H]1CCN(c2nccc(-c3cnn4ncccc34)n2)C1,binding,1 µM,100%
O=C(O)c1cc(-c2ccc(C3CCNCC3)cc2)c2ccc(-c3ccc(C(F)(F)F)cc3)cc2c1,"cell-free assay, competition with immobilised ligand",1 µM,88%
CNC(=O)[C@@H]1CC[C@@H](n2c(-c3ccc4cnccc4c3)nc3ccc(C(=O)NCc4cccc(C(N)=O)c4)cc32)C1,"binding, competition with immobilised ligand",1 µM,100%
Cc1cnn2ncc(-c3ccnc(N(C)C)n3)c2c1,binding,1 µM,48%
COc1cnc(Nc2cccc(S(N)(=O)=O)c2)nc1N1CCN(c2ccccc2)C(=O)C1,"binding, competition with immobilised ligand",1 µM,90%
C[C@@H]1CCN(c2nccc(-c3cnn4ncccc34)n2)C1,binding,1 µM,100%
